Bioassay records deposited in PubChem BioAssay by SRMLSC.
bCat KO growth: beta-catenin-lacking colon tumor cell growth suppression; HCT116 beta-catenin knockout viability, CellTiter-Glo, 60 h; active compounds read low; viability, % at 10 µM; hit rate 1.5% among 140,000;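 active means viability at or under a set limit, the compound median less 4 SD, cut at about 6% in these data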;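 further: 0% = Hyamine 1622 control at 20 µM and 100% = untreated cell control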
Lung fibro prol: blocks proliferation of human lung fibroblasts. viability, % at 10 µM. LL 47 human lung fibroblast viability, ATP luminescence; active compounds read low. hit rate 1.1% among 85,000. AID 719;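 active means viability at or below 50% in the single dose screen; inactive means viability above 50%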;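 further: compound exposure lasted 72 h before the ATP readout; 100% = median luminescence of untreated cell-only wells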
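Signal: luminescent ATP detection, CellTiter-Glo; assay system: LL 47 human lung fibroblasts; input: 1,150 cells/well; incubation: overnight cell rest, 72 h compound treatment at 37 °C; measure: % viability versus median cells-only luminescence; medium: IMEM growth medium with 15% fetal bovine serum; dosing: compound addition at 0.1% DMSO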
HUVEC inhibit: blocks proliferation of human endothelial cells; HUVEC proliferation, CellTiter-Glo luminescence, 72 h; active compounds read low; viability, % at 10 µM (by protocol); hit rate 1.1% among 86,000; AID 648;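 active means viability at or below 30%; inactive means viability above 30%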;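 further: 100% = median luminescence of DMSO-only cell control wells on each plate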
H69AR inhibit: blocks growth of human H69AR lung tumor cells. viability, % at 10 µM. hit rate 6% among 85,000. H69AR lung tumor viability, ATP luminescence, 72 h; active compounds read low;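 active means viability at or below 40%; inactive means viability above 40%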;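 further: multidrug resistant small cell line overexpressing MRP-1 efflux transporter; 100% = mean luminescence of untreated control wells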
HCT116 PTEN-null: PTEN-deleted cell growth suppression. viability, % at 10 µM. HCT116 PTEN-null viability, CellTiter-Glo, 60 h; active compounds read low. AID 827. hit rate 1.2% among 140,000;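 active means viability at or below a set limit, 4 SD under the median of all tested compounds, cut at about 3.7% in these data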;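 further: PTEN knockout HCT116 line with beta catenin targeted HCT116 as companion control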
An asterisk follows results filed as active; · = no result given. The entries come from a sample that favours hits as a whole.

SMILES	bCat KO growth	Lung fibro prol	HUVEC inhibit	H69AR inhibit	HCT116 PTEN-null
CCOC(=O)c1sc(NC(=O)CSc2nccc(C)n2)c(C#N)c1C	11	95	89	7.2*	5
Nc1c(Cl)ncnc1N/N=C/c1ccccn1	2.5*	·	·	·	3.4*
O=C(NCCCN1CCOCC1)c1c(O)c2cc(Br)cc(Br)c2[nH]c1=O	·	100	102	18*	·
CCCCc1cc(=O)oc2cc(OCC(=O)N3CCc4ccccc43)ccc12	94	104	55	29*	99
COc1cccc(NC(=O)CSC(N)=O)c1	89	·	·	·	95
O=C(CSc1nc2ccccc2o1)Nc1cc(C(F)(F)F)ccc1N1CCOCC1	72	·	·	·	77
COC(=O)C1=C(C(=O)OC)SC(=C2C(=S)C(C)(C)N(C(=O)C(C)C)c3ccccc32)S1	78	89	86	74	76
COc1ccccc1OCCN1CSC(=S)N(C)C1	4.0*	·	·	·	5
COC(=O)c1ccc(-c2nc3ccc(C)cc3o2)cc1	11	97	66	26*	10
CC(C)(C)C(=O)/C(=C\c1ccc([N+](=O)[O-])cc1)n1cncn1	1.4*	2.1*	2.1*	107	1.6*
CN(C)c1ccc(/C=N/c2cc(-c3ccccc3)nn2-c2ccccc2)cc1	85	·	·	·	78
O=C(CCCCC(=O)NC1CCCC1)NC1CCCC1	84	·	·	·	84
COc1ccc(CC(=O)Nc2cccc(-c3nnc(-c4cccc(C)c4)o3)c2)cc1OC	111	35*	3.2*	41	105
Cc1nn2c(N3CCN(C(=O)c4ccco4)CC3)cc(C(C)(C)C)nc2c1-c1ccccc1	3.8*	87	73	100	7
Cc1cccc(CN2CCN(C(c3ccccc3)c3ccc(Cl)cc3)CC2)c1 (configuration not stated)	87	96	80	89	78
O=c1c2ccccc2n(Cc2ccc(F)cc2)c(=O)n1C1CCCC1	64	108	96	38*	58
CCOC(=O)C1=c2s/c(=C\c3cccnc3)c(=O)n2C(N)=C(C(=O)OC)C1c1cccnc1 (configuration not stated)	94	96	99	81	100
COc1ccccc1Nc1nc(N)nc(-c2oc3ccccc3c2C)n1	91	80	95	62	90
O=C(Nc1nccs1)c1c(O)c2cccc3c2n(c1=O)CCC3	25	49*	72	4.0*	18
Nc1nnnn1/N=C/c1cccc(OCc2ccccc2Cl)c1	81	88	17*	72	70
CC(C)NC(=O)CSc1nnc(-c2ccc(S(=O)(=O)N3CCCC3)cc2)n1CC1CCCO1 (configuration not stated)	104	96	94	100	100
CCOC(=O)N1CCN(C(=O)c2ccc3c(=O)n(CCc4ccccc4)c(=S)[nH]c3c2)CC1	20	76	44	10*	26
CCOC(=O)C(NCCc1ccccc1)(NC(=O)CC)C(F)(F)F (configuration not stated)	91	·	·	·	97
O=c1oc2c(CN3CCCCC3)c(O)ccc2cc1-c1nc2ccccc2[nH]1	·	103	94	79	·
CN(C)/C=C/C(=O)c1ccc(N2CCN(c3ncc(C(F)(F)F)cc3Cl)CC2)cc1	2.1*	52	2.3*	0.8*	10
SMILES	bCat KO growth	Lung fibro prol	HUVEC inhibit	H69AR inhibit	HCT116 PTEN-null
O=C(N/N=C/c1ccccc1OC(=O)c1ccc2c(c1)OCO2)c1cccc(F)c1	5.0*	·	·	·	3.4*
CCC(C)(C)n1nnnc1C(c1cccnc1)N1CCN(c2cccc(C(F)(F)F)c2)CC1 (configuration not stated)	65	94	88	78	70
Cc1ccc(S(=O)(=O)NC2CCCc3ccccc32)cc1C (configuration not stated)	89	96	99	104	89
COc1ccc2nc(NCc3ccccc3)[nH]c2c1	21	67	54	20*	31
CCC/C(C)=N/NC(=O)c1ccccc1O	91	·	·	·	90
Cc1ccc(C)c(NC(=O)CSc2nnc([C@@H]3CCCN3C(=O)OC(C)(C)C)o2)c1	100	99	98	97	98
Cc1cc(C)c2oc(-c3cccc(NC(=O)c4ccc(F)cc4)c3)nc2c1	89	99	40	17*	99
CCCn1c(CNS(=O)(=O)c2ccc(C)cc2)nc2ccccc21	86	93	94	97	98
Cc1cc(C)c2cc(CN(CCO)C(=O)Nc3ccc(F)cc3)c(=O)[nH]c2c1	93	95	88	38*	89
Clc1ccc(-n2nnnc2-c2ccccc2)cc1	94	99	101	105	96
Cc1cc2nnc(SCC(=O)NCc3cccs3)n2c2ccccc12	31	58	55	24*	30
COc1ccc(Cl)c(NCCC(=O)O)c1	95	86	92	91	93
CCOc1cc(C(=S)N2CCCCC2)ccc1OCC(=O)NCc1ccccc1	93	98	105	23*	98
COc1cccc(NC(=O)N(CCCN2CCOCC2)C(C)c2cc3ccccc3o2)c1 (configuration not stated)	69	90	84	32*	65
COc1ccc(C(c2nnnn2CC2CCCO2)N2CCN(c3ccccc3)CC2)cc1 (configuration not stated)	99	·	·	·	100
CCOC(=O)C1=C(CSc2nc3ccccc3s2)NC(=O)NC1c1cc(C)ccc1C (configuration not stated)	62	·	·	·	64
CC/C(=N\NC(=O)c1ccc(-c2ccccc2)cc1)C12CC3CC(CC(C3)C1)C2	66	·	·	·	73
CCOC(=O)N1CCc2c(sc3c2C(=O)NC(c2ccc(-c4ccc(Cl)cc4)o2)N3)C1 (configuration not stated)	·	53	89	30*	·
CCOC(=O)c1cc2c(ccn2-c2ccc(F)cc2)n1CC(=O)N1CCN(C(=O)c2ccco2)CC1	83	49*	52	22*	94
CCCc1ccc(-c2cc(C(=O)N/N=C/c3ccc([N+](=O)[O-])o3)c3ccccc3n2)cc1	19	·	·	·	13
CN1CCN(CCCNc2nc3ccccc3c3nc(-c4ccccc4)nn23)CC1	·	67	70	28*	·
O=C1C2CC=CCC2C(=O)N1Cc1ccccc1Cl (configuration not stated)	84	·	·	·	86
CNc1nnc(-c2cc3cc(Cl)ccc3oc2=O)s1	88	103	99	95	82
Cc1ccc2c(c1)c1c(n2CC(O)Cn2c(C)nc3ccccc32)CCCC1 (configuration not stated)	54	90	11*	1.5*	70
CCOC(=O)C1CCC(CNCc2ccc(Cl)cc2)CC1 (configuration not stated)	91	·	·	·	87
Cc1ccc(-c2ccc(=O)n(CC(=O)N3CCN(c4cccc(C)c4)C(C)C3)n2)cc1 (configuration not stated)	85	114	104	89	83
CC(C)OC(=O)c1cccc(NC(=O)c2ccccc2)c1	79	101	85	30*	88
COc1ccc(/C=N/NC(=O)CCSc2nc3ccccc3s2)cc1OC	88	·	·	·	82
